# Published values of several laboratories.
# Compare with care: the assays were run in different laboratories.
# Target: Death-associated protein kinase 1 (DAPK1, Homo sapiens, UniProt P53355)
Compound,observed,mode,method,concentration,endpoint,value
Nc1ncc(-c2nc(N3CCOCC3)nc(N3CCOCC3)n2)c(C(F)F)n1,binding,,competition with immobilised ligand,10 µM,remaining binding,94%
Cn1cc(-c2cc(F)cc(N3CCn4c(cc5c4CCCC5)C3=O)c2CO)cc(Nc2ccc(N3CCN(C4COC4)CC3)cn2)c1=O,enzyme activity,inhibitor,,0.1 µM,inhibition,8%
Cc1nn(C)cc1-c1nc2c(N3CCN(Cc4ccc(Cl)cc4)CC3)c(Cl)cnc2[nH]1,binding,,competition with immobilised ligand,1 µM,remaining binding,80%
Cn1cncc1[C@](O)(COc1ccc(C#N)cc1-c1ccc(OC(F)(F)F)cc1)c1ccc(C#N)cc1,cell-free assay,,competition with immobilised ligand,1 µM,remaining binding,84%
O=c1[nH]c2ccccc2n1C1CCN(Cc2ccc(-c3[nH]c4cc5ncnc5cc4nc3-c3ccccc3)cc2)CC1,cell-free assay,,,0.5 µM,remaining signal,82.9%
COc1cc(Nc2ncc(F)c(Nc3ccc4c(n3)NC(=O)C(C)(C)O4)n2)cc(OC)c1OC,binding,,competition with immobilised ligand,10 µM,inhibition,97%
COc1ncccc1-c1cnn2ccc(N3CCN(C(=O)OC(C)C)CC3)nc12,binding,,competition with immobilised ligand,1 µM,remaining binding,82%
CC(C)(C)c1cc(C=C(C#N)C#N)cc(Br)c1O,enzyme activity,inhibitor,,0.5 µM,remaining activity,85.9%
Cn1cc(-c2cccc(N3CCc4c(sc5c4CC(C)(C)C5)C3=O)c2CO)cc(Nc2ccncn2)c1=O,enzyme activity,inhibitor,,1 µM,inhibition,1%
